Cneo AK release: Cryptococcus neoformans cell lysis inducers, primary screen, AK release luminescence, single concentration; C. neoformans lysis, adenylate kinase release luminescence, 4 h; normalised: neutral wells 0, clomiphene wells 100; lysis activity, % at 15 µM; 0.2% of 360,000 active; AID 651654, 2012;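 active means mean lysis activity across replicates of at least 80%, whatever share of replicates individually reach that level; inactive means mean lysis activity below 80%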
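read-out = cell lysis signal | test system = log-phase Cryptococcus neoformans yeast cells | input = cells at 5 × 10^6 per mL | medium = fresh YPD growth medium | signal = luminescent adenylate kinase detection reagent | timing = 4 h at 37 °C static, read 1 h later | dosing = single dose | controls = Clomiphene as positive lysis control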
esBAF inh: Bmi1 luciferase reporter increase in mESCs, primary screen, esBAF inhibitor project, mouse ES cells, Bmi1 luciferase knock-in, single point; 24 h; 100% = twice the neutral-well signal; reporter increase, % at 12.5 µM; 2% of 350,000 active; in the data active means activation above about 40%; inconclusive means no clear call, values can overlap the other calls;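 further: 0% = median of the plate's neutral control wells and 100% = double that signal; a rise in the Bmi1 reporter signal indicates esBAF inhibition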
ERAP1 HTS inh: human ERAP1 aminopeptidase inhibitors, primary screen, biochemical, single point, plate reader | inhibition, % at 10.7 µM | 0.15% of 340,000 active | AID 652197, 2013 | recombinant ERAP1, Leu-AMC fluorescence, 60 min;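 active means mean replicate inhibition of at least 30%, or all replicates individually reaching that 30% level; inactive means mean below 30% and not every replicate reaching it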;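 further: 0% = neutral control wells and 100% = L-leucinethiol positive control wells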
Target sequence (Q9NZ08 whole entry, looked up): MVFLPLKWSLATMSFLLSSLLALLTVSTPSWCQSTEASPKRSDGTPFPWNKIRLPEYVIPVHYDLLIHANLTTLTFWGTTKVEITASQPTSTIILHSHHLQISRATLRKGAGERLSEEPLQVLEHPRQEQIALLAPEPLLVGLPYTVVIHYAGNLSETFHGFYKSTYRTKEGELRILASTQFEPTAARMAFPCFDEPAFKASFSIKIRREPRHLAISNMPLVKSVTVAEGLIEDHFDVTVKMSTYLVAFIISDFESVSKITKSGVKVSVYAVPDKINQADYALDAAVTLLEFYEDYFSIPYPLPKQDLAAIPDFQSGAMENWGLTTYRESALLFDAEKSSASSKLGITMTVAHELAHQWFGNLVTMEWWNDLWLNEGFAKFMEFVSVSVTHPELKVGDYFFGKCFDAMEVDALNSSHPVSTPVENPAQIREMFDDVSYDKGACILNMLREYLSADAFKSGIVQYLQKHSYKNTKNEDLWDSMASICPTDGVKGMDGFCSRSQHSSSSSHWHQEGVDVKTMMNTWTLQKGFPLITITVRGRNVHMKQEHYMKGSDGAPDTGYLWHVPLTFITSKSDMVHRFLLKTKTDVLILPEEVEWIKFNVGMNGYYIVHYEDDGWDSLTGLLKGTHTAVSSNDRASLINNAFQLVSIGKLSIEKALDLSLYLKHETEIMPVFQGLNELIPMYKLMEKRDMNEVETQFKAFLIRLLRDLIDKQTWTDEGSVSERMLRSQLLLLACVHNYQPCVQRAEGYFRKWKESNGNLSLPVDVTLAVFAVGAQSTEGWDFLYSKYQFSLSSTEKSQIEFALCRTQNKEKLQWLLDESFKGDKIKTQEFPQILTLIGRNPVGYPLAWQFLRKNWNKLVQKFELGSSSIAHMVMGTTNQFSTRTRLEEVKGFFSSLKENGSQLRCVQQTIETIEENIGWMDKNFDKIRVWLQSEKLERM
Env fusion inh: inhibitors of HIV-1 Env-driven cell-cell fusion, primary screen, HeLa-JRFL effector, CEM21 target cells, luciferase; 1.1% of 360,000 active; AID 651610, 2012; inhibition, % at 12.3 µM;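 active means mean replicate inhibition score of at least 50 and every replicate individually at or above 50; inconclusive means only one of the two criteria met; inactive means mean below 50 and not all replicates reaching 50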;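 further: 0% = plate neutral controls and 100% = maraviroc near 300 nM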
Wnt bcat act: Wnt/beta-catenin pathway activators, primary screen, cell-based, plate reader, single point. activation, % at 9.35 µM. 1.2% of 300,000 active. AID 743398, 2014. Wnt/beta-catenin reporter cell assay, activator; in the data active means activation above about 30%, passing the limit was not always enough; inconclusive means no clear call, values can overlap the other calls;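 further: 0% = neutral control wells and 100% = positive control wells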
MITF act: activators of MITF-driven TRPM1 promoter reporter, primary screen, cell-based, SK-MEL-5, luciferase, single point. 0.75% of 300,000 active. activation, % at 12.5 µM. SK-MEL-5 TRPM1-promoter luciferase, 24 h; % of positive control, neutral wells = 0. AID 588334, 2011;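 active means mean activation of at least 80% with every replicate also reaching 80%; inconclusive means mean reaches 80% but some replicate falls short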;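 further: 0% = neutral control wells and 100% = parthenolide positive control wells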
The depositor's hits bear a star; i = inactive; u = inconclusive; x = not tested or not shown; [ ] = remark or other dose. Sampled rows, rich in hits. Any-hit rate of the full collection: about 3.5%.

SMILES	Cneo AK release	esBAF inh	ERAP1 HTS inh	Env fusion inh	Wnt bcat act	MITF act
Cc1cc(C)n2nc(C(=O)Nc3ccc(S(=O)(=O)N4CCCC4)cc3)nc2n1	-3	-4	1	5	-1	-6
O=C1c2ccccc2C(=O)N1N=Cc1ccc2c(c1)OCO2	x	x	2	-10	52*	x
O=C(C[C@H]1C=C[C@H](NC(=O)Nc2ccc(F)cc2)[C@@H](CO)O1)NCc1ccccn1	-1	4	-1	8[16.7 µM]	x	x
CC=Cc1ccc2n(c1=O)C[C@H]1[C@H](CO)[C@@H](C(=O)NCC)[C@@H]2N1CC1CCOCC1 (mixture of isomers)	2	-1	0	x	x	x
O=C(Nc1ccc(Oc2ccc(NC(=O)Nc3ccc([N+](=O)[O-])cc3)cc2)cc1)Nc1ccc([N+](=O)[O-])cc1	0	-5	2	60*	-7	-23
COc1ccc2c3c([nH]c2c1)[C@H](CO)N(C(=O)CC1CC1)CC31CCN(Cc2cccnc2)CC1	x	x	-2	x	x	x
CCN(CC)C(=O)Oc1ccc2c(=O)c(-c3ccccc3)coc2c1	-1	26	x	-83	x	78
Cc1nc(-c2noc(-c3ccccc3Cl)n2)c(C(F)(F)F)o1	0	47*	1	-40	-2	83*
O=C(Nc1ccc(F)cc1)N1CCCCN2[C@H](CO)[C@H](c3ccc(C#CC4CC4)cc3)[C@@H]2C1	0	1	-2	x	x	x
C[C@H](CO)N1C[C@H](C)[C@@H](CN(C)C(=O)Nc2cccc3ccccc23)Oc2c(cccc2N(C)C)C1=O	83*	5	6	-5[16.7 µM]	x	x
Cc1nn(Cc2ccc([N+](=O)[O-])cc2)c(=O)n1N(C)c1ncc(C(F)(F)F)cc1Cl	-1	-2	x	63*	-6	13
CC1(C)Cc2c(c(N3CCOCC3)nc3sc(C(=O)Nc4cccc(Cl)c4)c(N)c23)CO1	-1	8	3	1	2	0
C[C@H]1CCCCO[C@@H](CN(C)Cc2ccc3c(c2)OCO3)[C@@H](C)CN([C@@H](C)CO)C(=O)c2cc(NC(=O)Nc3ccc4c(c3)OCO4)ccc2O1	1	5	0	84*[16.7 µM]	x	x
O=c1/c(=C\c2cccnc2)sc2nc3ccccc3n12	-6	66*	3	x	15	38
O=C(N[C@H]1C=C[C@H](CC(=O)N2CCOCC2)O[C@H]1CO)c1ccc2c(c1)OCO2	-4	-1	-1	-3[16.7 µM]	x	x
O=C(C[C@@H]1CC[C@@H](NS(=O)(=O)c2ccc(F)cc2)[C@H](CO)O1)N1CCC(Cc2ccccc2)CC1	1	3	2	22[16.7 µM]	x	x
CCCCn1c(SCC(=O)Nc2ccc(OC)cc2)nc2ccc(N3CCOCC3)cc2c1=O	-2	2	x	14	x	x
CC(=O)c1cccc(NC(=O)c2ccc(-c3ccccc3[N+](=O)[O-])o2)c1	11	103*	x	-97	109*	26
COc1ccccc1OCCn1cc(C(=O)c2ccco2)c2ccccc21	0	-41	x	-5	3	x
C[C@H]1CN([C@@H](C)CO)C(=O)c2cccc(NS(=O)(=O)c3ccc(F)cc3)c2O[C@@H]1CN(C)Cc1ccc(Cl)c(Cl)c1	3	1	-2	x	x	x
CCCN1[C@@H]2Cn3c(cccc3=O)[C@H]1[C@@H](C(=O)Nc1ccccc1)[C@@H]2CO	1	3	0	x	x	x
COc1ccc(CN(C)C[C@H]2Oc3ccc(NC(=O)Nc4ccccc4)cc3CC(=O)N([C@H](C)CO)C[C@H]2C)cc1	1	1	-3	-2[16.7 µM]	x	x
CCOC(=O)c1c(C)[nH]c(N=Nc2ccccc2C)c1C	-4	48*	x	-73	x	79
COc1ccccc1NC(=O)N1C[C@@H]2[C@H](c3ccccc31)[C@H](CO)N2Cc1ccccc1F	1	-6	-3	x	x	x
O=C(CCOc1ccccc1)N1CCN(c2ccc(O)cc2)CC1	7	4	6	38	50*	10
SMILES	Cneo AK release	esBAF inh	ERAP1 HTS inh	Env fusion inh	Wnt bcat act	MITF act
O=C(Cc1ccccc1)N[C@@H]1CC[C@@H](CC(=O)N2CCOCC2)O[C@H]1CO	-5	-5	0	4[16.7 µM]	x	x
Fc1cnc(N2CCc3ccccc32)nc1N1CCc2ccccc21	7	47*	x	-57	11	35
c1ccc(CSc2ncnc3c2oc2ccccc23)cc1	3	x	x	x	x	2
CCCCn1c(O)c(N=Nc2ccccn2)c2ccccc21	x	x	x	13	x	-4
COc1cc2c(cc1NC(=O)C1CCCO1)oc1ccccc12 (stereo unspecified)	4	57*	x	-221	-4	33
CC(C)CCOC(=O)C1C(c2ccccc2)C(C(=O)O)C1c1ccccc1 (stereo unspecified)	-2	-6	x	-6	43*	6
CC(C)C[C@@H]1NC(=O)[C@H]2C[C@@H](C(=O)NCCCCCN)[C@@H](c3cccc(OCCO)c3)N2C1=O	-3	x	4	-2[16.7 µM]	x	x
Cc1ccc(-c2ccc3c(c2)O[C@H](CN(C)Cc2cncnc2)[C@H](C)CN([C@@H](C)CO)S3(=O)=O)cc1	x	-1	x	-12[16.7 µM]	x	x
FC(F)(F)COc1nc(N2CCOCC2)nc(N(c2ccccc2)c2ccccc2)n1	0	-6	x	76*	x	5
CCCNC(=O)N1CC2(CN(C(=O)c3cccc(F)c3)C2)c2c([nH]c3cc(OC)ccc23)[C@H]1CO	x	x	1	x	x	x
CCCCCCCCCCCCCCC(O)C[N+](C)(CCO)CCO (stereo unspecified)	x	x	64*	-22	3	x
Nc1ccn(C2OC(COC(=O)C34CC5CC(CC(C5)C3)C4)C(O)C2O)c(=O)n1 (stereo unspecified)	x	x	-4	68*	-1	x
C[C@@H]1CN([C@@H](C)CO)C(=O)c2cc(NC(=O)c3ccccc3)ccc2O[C@@H](C)CCCCO[C@H]1CN(C)CC1CCCCC1	-2	-3	0	63*[16.7 µM]	x	x
CO[C@@H]1CN(C)C(=O)c2ccc(NS(=O)(=O)c3ccccc3)cc2OC[C@@H](C)N(C)C[C@@H]1C	-4	0	x	x	x	x
C[C@H](NC(=O)C[C@@H]1C=C[C@@H](NC(=O)Cc2ccccn2)[C@@H](CO)O1)c1ccccc1	4	-1	0	x	x	x
Cc1cc(OCC(=O)NCC(c2cccs2)N2CCOCC2)ccc1C(C)C (stereo unspecified)	3	6	3	59*	-1	-7
CC(=O)c1ccc(OC(=O)Oc2ccc(C(C)=O)cc2)cc1	x	x	1	-7	-2	1
CC1CCCC(C)N1CCCNC(=O)c1ccc2nc(N3CCOCC3)sc2c1 (stereo unspecified)	-1	-2	x	-1	-1	4
CC(C)NC(=O)N(C)C[C@H]1Oc2c(NC(=O)C3CCCCC3)cccc2C(=O)N([C@H](C)CO)C[C@H]1C	114*	1	2	-2[16.7 µM]	x	x
CO[C@@H]1CN(C)C(=O)c2cc(NC(=O)NC(C)C)ccc2OC[C@@H](C)N(S(C)(=O)=O)C[C@@H]1C	x	x	1	x	x	x
Cc1ccc(NC(=O)CCNC(=O)c2ccccc2Cl)nc1	9	4	-1	-15	-2	2
Cc1cccc(CCNc2nc3ccc(C)cc3n3cnnc23)c1	-3	46*	-4	-22	11	67
Cc1nnc(SCC(=O)N/N=C/c2cn(-c3ccccc3)nc2-c2ccccc2)n1-c1ccccc1	0	63*	x	x	x	28

Bioassay records as filed in PubChem BioAssay.
